Holding throughout (format): functional, cell-based
The subject of assay [1] is SNB-19. As to the kind of experiment: Antitumor activity against human SNB19 by sulforhodamine B assay. The procedure, abridged:
(§1)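 Human tumour lines from ATCC; growth inhibition by sulforhodamine B staining, absorbance read at 530 nm; IC50 taken as the drug concentration inhibiting cell growth by 50%, calculated by curve fitting.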
In general terms: In SRB staining, fixed cells bind dye roughly in proportion to their protein.

Assay [2] concerns OVCAR-3. Nature of the assay: Antitumor activity against human OVCAR-3 by sulforhodamine B assay. The procedure, abridged: as §1
Assay [3] relates to PC-3. Nature of the assay: Antitumor activity against human PC3 by sulforhodamine B assay. The procedure, abridged: as §1
The subject of assay [4] is PANC-1. Nature of the assay: Antitumor activity against human PANC1 by sulforhodamine B assay. In outline:
as §1

The subject of assay [5] is CAKI-1. As to the kind of experiment: Antitumor activity against human Caki1 by sulforhodamine B assay. The procedure, abridged:
as §1

Assay [6] deals with HCT-116. Nature of the assay: Antitumor activity against human HCT116 by sulforhodamine B assay. In outline: as §1
Assay [7] concerns MDA-MB-231. As to the kind of experiment: Antitumor activity against human MDA-MB-231 by sulforhodamine B assay. In outline: as §1
The subject of assay [8] is SK-MEL-28. As to the kind of experiment: Antitumor activity against human SK-MEL-28 by sulforhodamine B assay. The procedure, abridged: as §1

pIC50: −log10 of the molar value.

Usually pIC50 stands for −log10 of the IC50, conventionally taken in molar units. A higher pIC50 goes with a small IC50.

For the compound `COc1cc(OC)cc(-c2cc3ccc(N(C)C)cc3c(N)n2)c1`, the pIC50 in assay [1] was 7.24; in assay [2], 7.60; in assay [3], 7.32; in assay [4], 7.59; in assay [5] it was 7.42; in assay [6] it was 7.54. Further, the pIC50 in assay [7] was 7.57; in assay [8], 7.35.

Consider `Cc1ccc2cc(-c3ccccc3F)nc(N)c2c1`, for which the pIC50 was 5.66 in assay [1]; 6.04 in assay [2]; 5.56 in assay [3]; 5.67 in assay [4]; 6.23 in assay [5]; 5.91 in assay [6]. Further, the pIC50 in assay [7] was 6.14; in assay [8], 5.79.

Consider `COc1ccc(-c2cc3ccc(N(C)C)cc3c(N)n2)cc1OC`, for which the pIC50 in assay [1] is 6.60; in assay [2], 6.85; in assay [3], 6.64; in assay [4], 6.72; in assay [5], 6.77; in assay [6], 6.74. The pIC50 is 6.82 in assay [7] and 6.48 in assay [8].

Consider `COc1cccc(-c2cc3cc(N(C)C)ccc3c(N)n2)c1`, for which the pIC50 is 7.03 in assay [1]; 7.15 in assay [2]; 6.72 in assay [3]; 6.96 in assay [4]; 7.17 in assay [5]; 7.19 in assay [6]. Moreover, the pIC50 in assay [7] is 7.23; in assay [8], 6.96.

As for `COc1ccccc1-c1cc2cc(C)ccc2c(N)n1`, the pIC50 in assay [1] was 5.95; in assay [2] it was 6.31; in assay [3] it was < 5.52; in assay [4], 6.03; in assay [5] it was 6.46; in assay [6], 6.17. Also, the pIC50 is 6.36 in assay [7] and 6.10 in assay [8].

Consider `COc1cccc(-c2cc3cc(C)ccc3c(N)n2)c1`, for which the pIC50 was 6.54 in assay [1]; 6.74 in assay [2]; 6.60 in assay [3]; 6.51 in assay [4]; 6.89 in assay [5]; 6.72 in assay [6]. Further, the pIC50 in assay [7] was 6.85; in assay [8], 6.47.

For the compound `COc1ccc(-c2cc3cc(C)ccc3c(N)n2)cc1`, the pIC50 in assay [1] was 5.65; in assay [2], 6.10; in assay [3], 5.53; in assay [4] it was 5.64; in assay [5], 6.12; in assay [6], 5.87. Besides, the pIC50 in assay [7] is 6.03; in assay [8], 5.74.

For `COc1cc(OC)cc(-c2cc3cc(C)ccc3c(N)n2)c1`, the pIC50 was 6.33 in assay [1]; 6.74 in assay [2]; 6.37 in assay [3]; 6.42 in assay [4]; 6.80 in assay [5]; 6.62 in assay [6]. For the same compound, the results for the pIC50 in assay [7] and in assay [8] were 6.74 and 6.39, respectively.

`Cc1ccc2c(N)nc(-c3ccccc3F)cc2c1`: the negative logarithm of the IC50 (pIC50) in assay [1] is 5.82; in assay [2], 6.24; in assay [3], 5.74; in assay [4], 5.80; in assay [5], 6.34; in assay [6], 6.15. Also, the values for the pIC50 in assay [7] and in assay [8] were 6.26 and 5.97, respectively.

Consider `COc1ccccc1-c1cc2ccc(C)cc2c(N)n1`, for which the pIC50 is 6.11 in assay [1]; 6.29 in assay [2]; 6.00 in assay [3]; 6.17 in assay [4]; 6.66 in assay [5]; 6.33 in assay [6]. Moreover, the negative-log IC50 (pIC50) in assay [7] was 6.49; in assay [8] it was 6.17.

Turning to `Cc1ccc2c(N)nc(-c3ccccc3C)cc2c1`, the pIC50 is 6.59 in assay [1]; 6.82 in assay [2]; 6.62 in assay [3]; 6.62 in assay [4]; 6.92 in assay [5]; 6.72 in assay [6]. In addition, the pIC50 is 6.82 in assay [7] and 6.46 in assay [8].

These data come from ChEMBL document CHEMBL1221267, “Synthesis, in vitro and in vivo evaluation of 3-arylisoquinolinamines as potent antitumor agents” (Bioorg Med Chem Lett, 2010).
